This experiment addresses PvdQ acyl-homoserine lactone acylase (Pseudomonas aeruginosa LESB58). The experiment is described as follows: P. aeruginosa PvdQ acylase inhibitors, dose response, biochemical, fluorescence, plate reader, dry powder samples (AID 623951). Conditions: purified PvdQ, 4-MU laurate hydrolysis. An outline of the steps: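 Assay system: Purified Pseudomonas aeruginosa PvdQ acylase enzyme | Buffer or medium: Tris pH 8.0, NaCl, TCEP, Triton X-100 | Reagent: 4-methylumbelliferone laurate substrate at 0.8 mM final | Incubation: 30 min pre-incubation, 60 min reaction, RT | Detection: Fluorescence, ex 303–367 nm, em 440–460 nm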

The structures appear in SMILES notation.

The term AC50 denotes the concentration at which the activity in the assay is half-maximal.

For `N#Cc1ccc(C(C#N)c2ccc(Cl)cc2)nc1` (stereo unspecified), the AC50 is 2660 nM.
Consider `N#CC(CC1CC1)c1ccc(Cl)cc1` (stereo unspecified), for which the AC50 was 258 nM.
Regarding `CCCCC(C#N)c1ccc(F)cc1` (stereo unspecified), the AC50 is 20.2 nM.
In the case of `N#CC(c1ccc(C(F)(F)F)cc1)c1cccc(Cl)n1` (stereo unspecified) it was 287 nM.
Under `CC(C)CC(C#N)c1ccc(Cl)cc1` (stereo unspecified) stands 121 nM; under `N#CC(c1cccc(Cl)n1)c1ccc(Cl)cc1F` (stereo unspecified), 77 nM.
For `Cc1ccc(C(C#N)c2ccc(Cl)cc2)nc1C#N` (stereo unspecified), the AC50 is 221 nM.
`CCCCC(C#N)c1ccccc1OC(F)(F)F` (stereo unspecified): the AC50 was 1300 nM.
As to `N#CC(c1ccc(C(F)(F)F)cc1)c1cccc(C(F)(F)F)n1` (stereo unspecified), the AC50 was 43.4 nM.
With `N#CC(c1ccc(F)cc1)c1cccc(C(F)(F)F)n1` (stereo unspecified), the AC50 was 11.7 nM.
`CCCC(C#N)c1ccc(Cl)cc1` (stereo unspecified): the AC50 was 99.4 nM.
Under `N#CC(c1ccc(F)cc1)c1ccc(C(F)(F)F)c(Cl)n1` (stereo unspecified) stands 398 nM.
Regarding `N#CC(c1ccc(Cl)cc1)c1ccc(C(F)(F)F)c(Cl)n1` (stereo unspecified), the AC50 was 414 nM.
`CCCCC(C#N)c1ccc(C(F)(F)F)cc1` (stereo unspecified): the AC50 is 182 nM.
Turning to `N#CC(c1ccc(Cl)cc1)c1ncccc1Cl` (stereo unspecified), the AC50 is 5.76 nM.
Under `N#CC(c1ccc(C(F)(F)F)c(Cl)n1)c1ccc(Cl)cc1Cl` (stereo unspecified) stands 831 nM.
Under `N#CC(c1cccc(C(F)(F)F)n1)c1ccccc1OC(F)(F)F` (stereo unspecified) stands 1530 nM.
Consider `N#Cc1cccc(C(C#N)c2ccc(Cl)cc2)n1` (stereo unspecified), for which the AC50 was 138 nM.
On to `N#Cc1cccc(C(C#N)c2ccc(Cl)cc2Cl)n1` (stereo unspecified), for which the AC50 is 380 nM.
Turning to `Cc1ccc(C(C#N)c2ccccc2OC(F)(F)F)nc1C#N` (stereo unspecified), the AC50 is 467 nM.
Under `Cc1cccc(C(C#N)c2ccc(Cl)cc2)n1` (stereo unspecified) stands 138 nM.
Regarding `COc1cccc(C(C#N)c2ccc(F)cc2)n1` (stereo unspecified), the AC50 was 240 nM.
In the case of `N#CC(c1cccc(C(F)(F)F)n1)c1ccc(Cl)cc1F` (stereo unspecified) it was below 3 nM; in that of `N#CC(c1ccc(C(F)(F)F)c(Cl)n1)c1ccc(Cl)cc1F` (stereo unspecified), 802 nM.
In the case of `CCCCC(C#N)c1ccc(Cl)cc1F` (stereo unspecified) it was 457 nM.
Turning to `N#Cc1cccc(C(C#N)c2ccc(Cl)cc2F)n1` (stereo unspecified), the AC50 is 140 nM.
Under `N#Cc1cccc(C(C#N)c2ccccc2OC(F)(F)F)n1` (stereo unspecified) stands 1340 nM; under `CCCCC(C#N)c1ccc(Cl)cc1` (stereo unspecified), 118 nM; under `N#CC(c1ccc(Cl)cc1)c1cccc(C(F)(F)F)n1` (stereo unspecified), 11.1 nM.
On to `CCCCC(C#N)c1ccc(Cl)cc1Cl` (stereo unspecified), for which the AC50 was 75.6 nM.
Regarding `N#Cc1ccc(C(C#N)c2ccc(Cl)cc2Cl)nc1` (stereo unspecified), the AC50 was 2700 nM.
In the case of `N#CC(c1cccc(Cl)n1)c1ccccc1OC(F)(F)F` (stereo unspecified), the AC50 was 936 nM.
Take `N#CC(c1ccc(C(F)(F)F)c(Cl)n1)c1ccccc1OC(F)(F)F` (stereo unspecified): the AC50 was 433 nM.
Turning to `N#CC(c1ccc(C(F)(F)F)cc1)c1ccc(C(F)(F)F)c(Cl)n1` (stereo unspecified), the AC50 was 1390 nM.
With `N#CC(c1cccc(Cl)n1)c1ccc(Cl)cc1Cl` (stereo unspecified), the AC50 is 203 nM.
In the case of `Cc1ccc(C(C#N)c2ccc(F)cc2)nc1C#N` (stereo unspecified) it was 142 nM; in that of `N#CC(c1ccc(Cl)cc1Cl)c1ncccc1Cl` (stereo unspecified), 279 nM.
As to `N#CC(c1ccc(Cl)cc1)c1ccc(Cl)cn1` (stereo unspecified), the AC50 was 62.8 nM.
As to `CC(C#N)(c1ccc(Cl)cc1)c1ccc(C(F)(F)F)cn1` (stereo unspecified), the AC50 was 5630 nM.
In the case of `Cc1ccc(C(C#N)c2ccc(Cl)cc2)nc1` (stereo unspecified) it was 271 nM; in that of `N#CC(c1ccc(Cl)cc1)c1ccc(C(F)(F)F)cn1` (stereo unspecified), 546 nM.

(Values after PubChem BioAssay AID623951 (Broad Institute, 2012).)
